ChEMBL document CHEMBL2062453, “Lead optimization through VLAK protocol: new annelated pyrrolo-pyrimidine derivatives as antitumor agents” (2012)

Assays:
Format in all cases: functional
CCRF-CEM = assay: Cytotoxicity against human CCRF-CEM cells assessed as cell growth at 10 uM after 48 hrs by SRB assay relative to control; conditions: read-out: Activity
Summary of the method: (§1)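 NCI primary screen of about 60 human tumour lines. Cells inoculated and preincubated, then a single test concentration added and cultures incubated 48 h. Result given as percent growth (G%) of treated versus untreated control cells.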

HL-60(TB) = assay: Cytotoxicity against human HL-60(TB) cells assessed as cell growth at 10 uM after 48 hrs by SRB assay relative to control; conditions: HL-60, 48 h, read-out: Activity
K562 = assay: Cytotoxicity against human K562 cells assessed as cell growth at 10 uM after 48 hrs by SRB assay relative to control; conditions: K562, 48 h, read-out: Activity; summary of the method: as §1
SR = assay: Cytotoxicity against human SR cells assessed as cell growth at 10 uM after 48 hrs by SRB assay relative to control; conditions: read-out: Activity
Summary of the method: (§2)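 NCI single-dose primary screen across about 60 human tumour lines. Each line was inoculated and preincubated on microtiter plates, then exposed to one concentration of agent for 48 h. Growth is reported as percent growth (G%) of treated cells versus untreated control cells.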

A549 = assay: Cytotoxicity against human A549 cells assessed as cell growth at 10 uM after 48 hrs by SRB assay relative to control; conditions: A549, 48 h, read-out: Activity; summary of the method: as §1
NCI-H23 = assay: Cytotoxicity against human NCI-H23 cells assessed as cell growth at 10 uM after 48 hrs by SRB assay relative to control; conditions: NCI-H23, 48 h, read-out: Activity
COLO 205 = assay: Cytotoxicity against human COLO205 cells assessed as cell growth at 10 uM after 48 hrs by SRB assay relative to control; conditions: COLO 205, 48 h, read-out: Activity; summary of the method: as §1
HCC 2998 = assay: Cytotoxicity against human HCC2998 cells assessed as cell growth at 10 uM after 48 hrs by SRB assay relative to control; conditions: HCC 2998, 48 h, read-out: Activity; summary of the method: as §1
SF-268 = assay: Cytotoxicity against human SF268 cells assessed as cell growth at 10 uM after 48 hrs by SRB assay relative to control; conditions: SF-268, 48 h, read-out: Activity
SF-295 = assay: Cytotoxicity against human SF295 cells assessed as cell growth at 10 uM after 48 hrs by SRB assay relative to control; conditions: SF-295, 48 h, read-out: Activity
SF-539 = assay: Cytotoxicity against human SF539 cells assessed as cell growth at 10 uM after 48 hrs by SRB assay relative to control; conditions: SF-539, 48 h, read-out: Activity
SNB-19 = assay: Cytotoxicity against human SNB19 cells assessed as cell growth at 10 uM after 48 hrs by SRB assay relative to control; conditions: SNB-19, 48 h, read-out: Activity
SNB-75 = assay: Cytotoxicity against human SNB75 cells assessed as cell growth at 10 uM after 48 hrs by SRB assay relative to control; conditions: SNB-75, 48 h, read-out: Activity
LOX IMVI = assay: Cytotoxicity against human LOXIMVI cells assessed as cell growth at 10 uM after 48 hrs by SRB assay relative to control; conditions: read-out: Activity; summary of the method: as §1
M14 = assay: Cytotoxicity against human M14 cells assessed as cell growth at 10 uM after 48 hrs by SRB assay relative to control; conditions: M14, 48 h, read-out: Activity; summary of the method: as §1
MDA-MB-435 = assay: Cytotoxicity against human MDA-MB-435 cells assessed as cell growth at 10 uM after 48 hrs by SRB assay relative to control; conditions: MDA-MB-435, 48 h, read-out: Activity
SK-MEL-2 = assay: Cytotoxicity against human SK-MEL-2 cells assessed as cell growth at 10 uM after 48 hrs by SRB assay relative to control; conditions: SK-MEL-2, 48 h, read-out: Activity
SK-MEL-28 = assay: Cytotoxicity against human SK-MEL-28 cells assessed as cell growth at 10 uM after 48 hrs by SRB assay relative to control; conditions: SK-MEL-28, 48 h, read-out: Activity
UACC-62 = assay: Cytotoxicity against human UACC62 cells assessed as cell growth at 10 uM after 48 hrs by SRB assay relative to control; conditions: UACC-62, 48 h, read-out: Activity; summary of the method: as §2
OVCAR-4 = assay: Cytotoxicity against human OVCAR4 cells assessed as cell growth at 10 uM after 48 hrs by SRB assay relative to control; conditions: OVCAR-4, 48 h, read-out: Activity
OVCAR-5 = assay: Cytotoxicity against human OVCAR5 cells assessed as cell growth at 10 uM after 48 hrs by SRB assay relative to control; conditions: OVCAR-5, 48 h, read-out: Activity
OVCAR-8 = assay: Cytotoxicity against human OVCAR8 cells assessed as cell growth at 10 uM after 48 hrs by SRB assay relative to control; conditions: OVCAR-8, 48 h, read-out: Activity
NCI/ADR-RES = assay: Cytotoxicity against human NCI/ADR-RES cells assessed as cell growth at 10 uM after 48 hrs by SRB assay relative to control; conditions: read-out: Activity
786-0 = assay: Cytotoxicity against human 786-0 cells assessed as cell growth at 10 uM after 48 hrs by SRB assay relative to control; conditions: 786-0, 48 h, read-out: Activity; summary of the method: as §1
ACHN = assay: Cytotoxicity against human ACHN cells assessed as cell growth at 10 uM after 48 hrs by SRB assay relative to control; conditions: read-out: Activity; summary of the method: as §1
RXF 393 = assay: Cytotoxicity against human RXF393 cells assessed as cell growth at 10 uM after 48 hrs by SRB assay relative to control; conditions: RXF 393, 48 h, read-out: Activity
SN12C = assay: Cytotoxicity against human SN12C cells assessed as cell growth at 10 uM after 48 hrs by SRB assay relative to control; conditions: read-out: Activity
TK-10 = assay: Cytotoxicity against human TK10 cells assessed as cell growth at 10 uM after 48 hrs by SRB assay relative to control; conditions: TK-10, 48 h, read-out: Activity; summary of the method: as §2
UO-31 = assay: Cytotoxicity against human UO31 cells assessed as cell growth at 10 uM after 48 hrs by SRB assay relative to control; conditions: UO-31, 48 h, read-out: Activity; summary of the method: as §2
MDA-MB-231 = assay: Cytotoxicity against human MDA-MB-231 cells assessed as cell growth at 10 uM after 48 hrs by SRB assay relative to control; conditions: MDA-MB-231, 48 h, read-out: Activity; summary of the method: as §1
MDA-MB-468 = assay: Cytotoxicity against human MDA-MB-468 cells assessed as cell growth at 10 uM after 48 hrs by SRB assay relative to control; conditions: MDA-MB-468, 48 h, read-out: Activity
PC-3 = assay: Cytotoxicity against human PC3 cells assessed as cell growth at 10 uM after 48 hrs by SRB assay relative to control; conditions: PC-3, 48 h, read-out: Activity
BT-549 = assay: Cytotoxicity against human BT549 cells assessed as cell growth at 10 uM after 48 hrs by SRB assay relative to control; conditions: BT-549, 48 h, read-out: Activity; summary of the method: as §1

`CSC1=Nc2c(c(C)c(-c3ccccc3)n2CCCN2CCCCC2)C2=NC(=O)CC(C)N12` (centres undefined) showed a growth at 10 µM (CCRF-CEM) of 21%, a growth at 10 µM (HL-60(TB)) of -33% and a growth at 10 µM (K562) of 12%. For the same compound, the growth at 10 µM (SR) was 2%, the growth at 10 µM (A549) was 32% and the growth at 10 µM (NCI-H23) was 63%. For the same compound, the growth at 10 µM (COLO 205) was -87%, the growth at 10 µM (HCC 2998) was 61% and the growth at 10 µM (SF-268) was 66%. For the same compound, the growth at 10 µM (SF-295) was 39%, the growth at 10 µM (SF-539) was 79% and the growth at 10 µM (SNB-19) was 20%. For the same compound, the growth at 10 µM (SNB-75) was 50%, the growth at 10 µM (LOX IMVI) was 42% and the growth at 10 µM (M14) was 60%. The growth at 10 µM (MDA-MB-435) was 26%, the growth at 10 µM (SK-MEL-2) was 63% and the growth at 10 µM (SK-MEL-28) was 43%. It also gave a growth at 10 µM (UACC-62) of 54%, a growth at 10 µM (OVCAR-4) of 44% and a growth at 10 µM (OVCAR-5) of 83%. For the same compound, the growth at 10 µM (OVCAR-8) was 45%, the growth at 10 µM (NCI/ADR-RES) was 82% and the growth at 10 µM (786-0) was 80%. The growth at 10 µM (ACHN) was 67%, the growth at 10 µM (RXF 393) was 56% and the growth at 10 µM (SN12C) was 45%. For the same compound, the growth at 10 µM (TK-10) was 49%, the growth at 10 µM (UO-31) was 57% and the growth at 10 µM (MDA-MB-231) was 70%. For the same compound, the growth at 10 µM (MDA-MB-468) was -19%.

Work on `CSC1=Nc2c(c(C)c(-c3ccccc3)n2CCCC(=O)O)C2=NC(=O)CN12` yielded a growth at 10 µM (CCRF-CEM) of 102%, a growth at 10 µM (HL-60(TB)) of 83% and a growth at 10 µM (K562) of 99%. It also gave a growth at 10 µM (A549) of 101%, a growth at 10 µM (NCI-H23) of 105% and a growth at 10 µM (COLO 205) of 153%. For the same compound, the growth at 10 µM (HCC 2998) was 106%, the growth at 10 µM (SF-268) was 96% and the growth at 10 µM (SF-295) was 105%. The growth at 10 µM (SF-539) was 92%, the growth at 10 µM (SNB-19) was 104% and the growth at 10 µM (SNB-75) was 83%. For the same compound, the growth at 10 µM (LOX IMVI) was 77%, the growth at 10 µM (M14) was 104% and the growth at 10 µM (MDA-MB-435) was 107%. The growth at 10 µM (SK-MEL-2) was 117%, the growth at 10 µM (SK-MEL-28) was 84% and the growth at 10 µM (UACC-62) was 95%. It also gave a growth at 10 µM (OVCAR-4) of 92%, a growth at 10 µM (OVCAR-5) of 98% and a growth at 10 µM (OVCAR-8) of 98%. The growth at 10 µM (NCI/ADR-RES) was 98%, the growth at 10 µM (786-0) was 102% and the growth at 10 µM (ACHN) was 89%. It also gave a growth at 10 µM (RXF 393) of 96%, a growth at 10 µM (SN12C) of 105% and a growth at 10 µM (TK-10) of 135%. For the same compound, the growth at 10 µM (UO-31) was 82%, the growth at 10 µM (PC-3) was 94% and the growth at 10 µM (MDA-MB-231) was 107%. The growth at 10 µM (BT-549) was 94% and the growth at 10 µM (MDA-MB-468) was 90%.

Compound `CSC1=Nc2c(c(C)c(-c3ccccc3)n2CCCN2CCN(C)CC2)C2=NC(=O)CN12` has a growth at 10 µM (CCRF-CEM) of 86%, a growth at 10 µM (HL-60(TB)) of 91% and a growth at 10 µM (K562) of 93%. The growth at 10 µM (SR) was 70%, the growth at 10 µM (A549) was 90% and the growth at 10 µM (NCI-H23) was 94%. The growth at 10 µM (COLO 205) was 91%, the growth at 10 µM (HCC 2998) was 100% and the growth at 10 µM (SF-268) was 88%. For the same compound, the growth at 10 µM (SF-295) was 110%, the growth at 10 µM (SF-539) was 86% and the growth at 10 µM (SNB-19) was 96%. The growth at 10 µM (SNB-75) was 51%, the growth at 10 µM (LOX IMVI) was 93% and the growth at 10 µM (M14) was 100%. It also gave a growth at 10 µM (MDA-MB-435) of 105%, a growth at 10 µM (SK-MEL-2) of 92% and a growth at 10 µM (SK-MEL-28) of 103%. For the same compound, the growth at 10 µM (UACC-62) was 87%, the growth at 10 µM (OVCAR-4) was 89% and the growth at 10 µM (OVCAR-5) was 99%. The growth at 10 µM (OVCAR-8) was 93%, the growth at 10 µM (NCI/ADR-RES) was 98% and the growth at 10 µM (786-0) was 98%. The growth at 10 µM (ACHN) was 90%, the growth at 10 µM (RXF 393) was 106% and the growth at 10 µM (SN12C) was 96%. For the same compound, the growth at 10 µM (TK-10) was 127%, the growth at 10 µM (UO-31) was 78% and the growth at 10 µM (MDA-MB-231) was 82%. It also gave a growth at 10 µM (MDA-MB-468) of 79%.
